This passage reports MIC, IC50 and selectivity ratio results from ChEMBL document CHEMBL3877325, “Novel salicylanilides from 4,5-dihalogenated salicylic acids: Synthesis, antimicrobial activity and cytotoxicity” (Bioorg Med Chem, 2017).

Data set [1] relates to Mycobacterium kansasii. Kind of data set: Antimycobacterial activity against Mycobacterium kansasii isolate 6509/96 after 14 days by micromethod. Type of data set: functional. Conditions: isolate 6509/96, 336 h. The method, boiled down: (§1)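 MIC in Šula's semisynthetic medium at 37 °C, read after 7, 14 and 21 days. Inoculum is strain dilution 10^-4; 235/80 is a collection strain and 6509/96 a clinical isolate. Compounds are added as DMSO solutions at 500, 250, 125, 62.5, 32, 16, 8, 4, 2, 1 and 0.5 µM. INH (in sterile water) and PAS are the reference drugs.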

Data set [2] has as its system Mycobacterium avium. Kind of data set: Antimycobacterial activity against Mycobacterium avium My 330/80 after 21 days by micromethod. It is filed as functional. Conditions: My 330/80, 504 h. The procedure, abridged:
(§2)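 M. avium My 330/80 (collection strain) inoculated at 10^-5 dilution into Šula's semisynthetic medium. Compounds added from DMSO solutions at 500, 250, 125, 62.5, 32, 16, 8, 4, 2, 1 and 0.5 µM. MIC determined by micromethod at 37 °C, read after 14 and 21 days.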

The test system of data set [3] is Mycobacterium kansasii. Kind of data set: Antimycobacterial activity against Mycobacterium kansasii isolate 6509/96 after 7 days by micromethod. Conditions: isolate 6509/96, 168 h. It is filed as functional. The procedure, abridged:
as §1

Data set [4] concerns Mycobacterium tuberculosis. Kind of data set: Antimycobacterial activity against Mycobacterium tuberculosis H37Rv My 331/88 after 14 days by micromethod. It is filed as functional. As to conditions: H37Rv My 331/88, 336 h. The procedure, abridged: (§3)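 MIC micromethod in Šula's semisynthetic medium at 37 °C, read after 14 and 21 days. Compounds added as DMSO solutions at 500 down to 0.5 µM (twofold-type series: 500, 250, 125, 62.5, 32, 16, 8, 4, 2, 1, 0.5 µM). Isoniazid standard given in sterile water.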

The subject of data set [5] is Mycobacterium avium. Kind of data set: Antimycobacterial activity against Mycobacterium avium My 330/80 after 14 days by micromethod. As to conditions: My 330/80, 336 h. Type of data set: functional. The method, boiled down:
as §2

Data set [6] relates to Mycobacterium kansasii. Kind of data set: Antimycobacterial activity against Mycobacterium kansasii isolate 235/80 after 7 days by micromethod. Conditions: isolate 235/80, 168 h. Type of data set: functional. The method, boiled down:
as §1

Data set [7] deals with Mycobacterium kansasii. Kind of data set: Antimycobacterial activity against Mycobacterium kansasii isolate 235/80 after 21 days by micromethod. Conditions: isolate 235/80, 504 h. Type of data set: functional. The procedure, abridged: as §1
Data set [8] has as its system Mycobacterium tuberculosis. Kind of data set: Antimycobacterial activity against Mycobacterium tuberculosis H37Rv My 331/88 after 21 days by micromethod. Type of data set: functional. As to conditions: H37Rv My 331/88, 504 h. The method, boiled down:
as §3

A short description of data set [9]: Cytotoxicity against human HepG2 cells assessed as reduction in cell viability after 24 hrs by MTS assay. Type of data set: toxicity, cell-based. The method, boiled down: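 HepG2 cells (passages 33-37) are grown in MEM with 10% FBS, L-glutamine and non-essential amino acids. They are seeded at 1 × 10^4 cells/well and treated next day with 0.1-100 µM in triplicate for 24 h at 37 °C, 5% CO2. MTS reagent is added for 2 h and A490 read.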

Data set [10] deals with Mycobacterium kansasii. Kind of data set: Antimycobacterial activity against Mycobacterium kansasii isolate 235/80 after 14 days by micromethod. Type of data set: functional. As to conditions: isolate 235/80, 336 h. The method, boiled down: as §1
Data set [11] in a line: Selectivity index, ratio of IC50 for human HepG2 cells to MIC for Mycobacterium tuberculosis H37Rv after 21 days. Conditions: HepG2 cells versus Mycobacterium tuberculosis H37Rv, read-out: Selectivity Index. Type of data set: toxicity, cell-based. The method, boiled down: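 HepG2 cells (passages 33-37) seeded at 1 × 10^4 per well and treated next day with 0.1–100 µM in triplicate. After 24 h at 37 °C, 5% CO2, MTS reagent added for 2 h and absorbance read at 490 nm. IC50 taken from viability relative to untreated control, then divided by the 21-day H37Rv MIC.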

Data set [12] relates to Mycobacterium kansasii. Kind of data set: Antimycobacterial activity against Mycobacterium kansasii isolate 6509/96 after 21 days by micromethod. It is filed as functional. As to conditions: isolate 6509/96, 504 h. The method, boiled down:
as §1

Values after ≈ are worked out from the molar mass of the structure shown.

Usually MIC stands for the smallest concentration in the dilution series that meets the test's criterion for growth inhibition. A high value points to a less susceptible organism. The IC50 is the midpoint of a concentration-inhibition curve. As to `O=C(Nc1cc(C(F)(F)F)cc(C(F)(F)F)c1)c1cc(Cl)c(Br)cc1O`, the MIC against Mycobacterium kansasii [1] turned out to be 8 µM (≈ 3.7 µg/mL); in the data set on Mycobacterium avium [2], 32 µM (≈ 14.8 µg/mL); in the data set on Mycobacterium kansasii [3], 8 µM (≈ 3.7 µg/mL); in data set [4], 2 µM (≈ 0.925 µg/mL); with Mycobacterium avium [5] it was 32 µM (≈ 14.8 µg/mL); against Mycobacterium kansasii [6], 8 µM (≈ 3.7 µg/mL). In addition, the minimal inhibitory concentration (MIC) in the data set with Mycobacterium kansasii [7] turned out to be 8 µM (≈ 3.7 µg/mL); in [8], 2 µM (≈ 0.925 µg/mL); in the data set on Mycobacterium kansasii [10] it was 8 µM (≈ 3.7 µg/mL); in the data set on Mycobacterium kansasii [12] it was 8 µM (≈ 3.7 µg/mL). Besides, the IC50 at 24 h in data set [9] was 4.8 µM. The selectivity ratio at 504 h in data set [11] was found to be 2.4.

Consider `O=C(Nc1ccc(C(F)(F)F)cc1)c1cc(Br)c(Br)cc1O`, for which the MIC in the data set with Mycobacterium kansasii [1] was found to be 4 µM (≈ 1.76 µg/mL); with Mycobacterium avium [2] it was 62.5 µM (≈ 27.4 µg/mL); against Mycobacterium kansasii [3] it was 4 µM (≈ 1.76 µg/mL); in [4], 2 µM (≈ 0.878 µg/mL); against Mycobacterium avium [5], 32 µM (≈ 14 µg/mL); against Mycobacterium kansasii [6], 4 µM (≈ 1.76 µg/mL). In addition, the MIC with Mycobacterium kansasii [7] turned out to be 4 µM (≈ 1.76 µg/mL); in data set [8], 2 µM (≈ 0.878 µg/mL); against Mycobacterium kansasii [10] it was 4 µM (≈ 1.76 µg/mL); with Mycobacterium kansasii [12], 4 µM (≈ 1.76 µg/mL). In [9], the IC50 at 24 h was 6.25 µM. Besides, the selectivity ratio at 504 h in [11] was found to be 3.13.

Regarding `O=C(Nc1ccc(Cl)c(Cl)c1)c1cc(Cl)c(Br)cc1O`, the MIC came to 8 µM (≈ 3.16 µg/mL) in the data set with Mycobacterium kansasii [1]; 125 µM (≈ 49.4 µg/mL) against Mycobacterium avium [2]; 8 µM (≈ 3.16 µg/mL) with Mycobacterium kansasii [3]; 2 µM (≈ 0.791 µg/mL) in [4]; 125 µM (≈ 49.4 µg/mL) with Mycobacterium avium [5]; 8 µM (≈ 3.16 µg/mL) in the data set on Mycobacterium kansasii [6]. In addition, the MIC amounted to 8 µM (≈ 3.16 µg/mL) against Mycobacterium kansasii [7], 4 µM (≈ 1.58 µg/mL) in data set [8], 8 µM (≈ 3.16 µg/mL) against Mycobacterium kansasii [10] and 8 µM (≈ 3.16 µg/mL) in the data set with Mycobacterium kansasii [12]. Further, the IC50 at 24 h in [9] came out at 11.1 µM. Besides, the selectivity ratio at 504 h in data set [11] was found to be 2.76.

For `O=C(Nc1ccc(Br)cc1)c1cc(Br)c(Br)cc1O`, the MIC with Mycobacterium kansasii [1] was determined as 8 µM (≈ 3.6 µg/mL); against Mycobacterium avium [2] it was 32 µM (≈ 14.4 µg/mL); in the data set with Mycobacterium kansasii [3], 8 µM (≈ 3.6 µg/mL); in data set [4], 4 µM (≈ 1.8 µg/mL); against Mycobacterium avium [5] it was 32 µM (≈ 14.4 µg/mL); with Mycobacterium kansasii [6], 4 µM (≈ 1.8 µg/mL). Further, the MIC in the data set on Mycobacterium kansasii [7] came out at 8 µM (≈ 3.6 µg/mL); in [8], 4 µM (≈ 1.8 µg/mL); in the data set on Mycobacterium kansasii [10], 8 µM (≈ 3.6 µg/mL); in the data set on Mycobacterium kansasii [12] it was 8 µM (≈ 3.6 µg/mL). In data set [9], the IC50 at 24 h worked out at 17.9 µM. Further, the selectivity ratio at 504 h in data set [11] turned out to be 4.47.

In the case of `O=C(Nc1ccc(C(F)(F)F)cc1)c1cc(Cl)c(Br)cc1O`, the minimal inhibitory concentration (MIC) came out at 4 µM (≈ 1.58 µg/mL) in the data set on Mycobacterium kansasii [1]; 32 µM (≈ 12.6 µg/mL) against Mycobacterium avium [2]; 4 µM (≈ 1.58 µg/mL) in the data set with Mycobacterium kansasii [3]; 1 µM (≈ 0.395 µg/mL) in [4]; 32 µM (≈ 12.6 µg/mL) in the data set with Mycobacterium avium [5]; 4 µM (≈ 1.58 µg/mL) against Mycobacterium kansasii [6]. Moreover, the MIC in the data set on Mycobacterium kansasii [7] worked out at 4 µM (≈ 1.58 µg/mL); in data set [8], 2 µM (≈ 0.789 µg/mL); in the data set on Mycobacterium kansasii [10], 4 µM (≈ 1.58 µg/mL); in the data set with Mycobacterium kansasii [12], 4 µM (≈ 1.58 µg/mL). Moreover, the half-inhibitory concentration (IC50) at 24 h in data set [9] is 6.52 µM. Moreover, the selectivity ratio at 504 h in data set [11] came out at 3.26.

`O=C(Nc1ccc(Cl)c(Cl)c1)c1cc(Br)c(Br)cc1O`: the MIC was found to be 8 µM (≈ 3.52 µg/mL) against Mycobacterium kansasii [1]; 62.5 µM (≈ 27.5 µg/mL) against Mycobacterium avium [2]; 8 µM (≈ 3.52 µg/mL) against Mycobacterium kansasii [3]; 2 µM (≈ 0.88 µg/mL) in [4]; 62.5 µM (≈ 27.5 µg/mL) in the data set with Mycobacterium avium [5]; 8 µM (≈ 3.52 µg/mL) against Mycobacterium kansasii [6]. In addition, the MIC in the data set on Mycobacterium kansasii [7] worked out at 8 µM (≈ 3.52 µg/mL); in [8], 4 µM (≈ 1.76 µg/mL); in the data set on Mycobacterium kansasii [10] it was 8 µM (≈ 3.52 µg/mL); with Mycobacterium kansasii [12], 8 µM (≈ 3.52 µg/mL). The IC50 at 24 h in [9] was determined as 7.96 µM. Further, in data set [11], the selectivity ratio at 504 h amounted to 1.99.

Take `O=C(Nc1cc(C(F)(F)F)cc(C(F)(F)F)c1)c1cc(Br)c(Br)cc1O`: the MIC with Mycobacterium kansasii [1] stood at 8 µM (≈ 4.06 µg/mL); in the data set with Mycobacterium avium [2], 32 µM (≈ 16.2 µg/mL); with Mycobacterium kansasii [3] it was 8 µM (≈ 4.06 µg/mL); in [4], 2 µM (≈ 1.01 µg/mL); against Mycobacterium avium [5], 16 µM (≈ 8.11 µg/mL); against Mycobacterium kansasii [6], 4 µM (≈ 2.03 µg/mL). In addition, the MIC is 8 µM (≈ 4.06 µg/mL) against Mycobacterium kansasii [7], 2 µM (≈ 1.01 µg/mL) in data set [8], 8 µM (≈ 4.06 µg/mL) against Mycobacterium kansasii [10] and 8 µM (≈ 4.06 µg/mL) against Mycobacterium kansasii [12]. Besides, the IC50 at 24 h in data set [9] worked out at 3 µM. Further, in data set [11], the selectivity ratio at 504 h was found to be 1.5.
